Source: the M2OR odorant receptor database
Where a chain is given by its changes, count along the chain named.

Legend:
Settings in all cases: stereoisomer not certain
O1440 = tested on: T1, O1440
T1 sequence (whole entry): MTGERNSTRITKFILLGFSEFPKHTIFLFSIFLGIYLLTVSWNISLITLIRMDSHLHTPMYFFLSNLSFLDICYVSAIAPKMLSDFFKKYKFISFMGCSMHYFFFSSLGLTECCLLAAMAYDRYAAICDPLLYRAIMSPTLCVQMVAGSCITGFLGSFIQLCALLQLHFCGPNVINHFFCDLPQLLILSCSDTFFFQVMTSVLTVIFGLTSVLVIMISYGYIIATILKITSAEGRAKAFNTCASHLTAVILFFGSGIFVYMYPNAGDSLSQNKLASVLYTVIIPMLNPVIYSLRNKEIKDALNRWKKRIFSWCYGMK
In short: (§1)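 Each receptor–molecule pair is labelled responsive or non-responsive (inactive) according to whether the original authors judged the measured signal statistically different from baseline. The data were taken from the main text and supplementary material of published papers and checked for typos and inconsistencies. Assay methods differed by source, with transient luciferase assays in mammalian cell lines being common.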

O10R2 I170L = tested on: T2, O10R2 I170L
T2 sequence (whole entry): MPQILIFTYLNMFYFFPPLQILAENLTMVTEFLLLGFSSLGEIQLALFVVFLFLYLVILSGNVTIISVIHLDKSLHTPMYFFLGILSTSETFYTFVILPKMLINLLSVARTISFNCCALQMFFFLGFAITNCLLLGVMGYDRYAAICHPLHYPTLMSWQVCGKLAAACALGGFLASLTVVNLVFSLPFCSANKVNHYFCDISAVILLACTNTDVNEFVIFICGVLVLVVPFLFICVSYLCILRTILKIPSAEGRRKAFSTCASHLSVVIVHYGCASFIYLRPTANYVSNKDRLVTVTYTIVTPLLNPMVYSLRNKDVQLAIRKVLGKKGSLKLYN
In short: as §1

O10T2 I137M = tested on: T3, O10T2 I137M
T3 sequence (whole entry): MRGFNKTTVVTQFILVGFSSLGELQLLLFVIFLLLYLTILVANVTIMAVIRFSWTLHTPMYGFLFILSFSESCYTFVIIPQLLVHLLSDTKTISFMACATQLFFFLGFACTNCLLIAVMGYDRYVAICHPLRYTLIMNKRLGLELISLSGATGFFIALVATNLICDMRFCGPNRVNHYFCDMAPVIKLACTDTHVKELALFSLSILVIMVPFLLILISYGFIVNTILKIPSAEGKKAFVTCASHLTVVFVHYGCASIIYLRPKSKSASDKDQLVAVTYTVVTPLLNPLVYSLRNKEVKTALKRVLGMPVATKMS
In short: as §1

O10V1 Q123R = tested on: T4, O10V1 Q123R
T4 sequence (whole entry): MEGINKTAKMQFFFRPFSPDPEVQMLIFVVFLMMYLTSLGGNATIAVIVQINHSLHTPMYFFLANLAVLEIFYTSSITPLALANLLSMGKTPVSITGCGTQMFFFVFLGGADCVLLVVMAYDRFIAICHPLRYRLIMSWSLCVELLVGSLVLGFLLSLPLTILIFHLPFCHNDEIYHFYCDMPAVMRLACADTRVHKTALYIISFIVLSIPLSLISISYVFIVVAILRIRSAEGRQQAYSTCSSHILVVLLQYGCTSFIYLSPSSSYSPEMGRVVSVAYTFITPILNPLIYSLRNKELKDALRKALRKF
In short: as §1

O10X1 N4T R181S = tested on: T5, O10X1 N4T R181S
T5 sequence (whole entry): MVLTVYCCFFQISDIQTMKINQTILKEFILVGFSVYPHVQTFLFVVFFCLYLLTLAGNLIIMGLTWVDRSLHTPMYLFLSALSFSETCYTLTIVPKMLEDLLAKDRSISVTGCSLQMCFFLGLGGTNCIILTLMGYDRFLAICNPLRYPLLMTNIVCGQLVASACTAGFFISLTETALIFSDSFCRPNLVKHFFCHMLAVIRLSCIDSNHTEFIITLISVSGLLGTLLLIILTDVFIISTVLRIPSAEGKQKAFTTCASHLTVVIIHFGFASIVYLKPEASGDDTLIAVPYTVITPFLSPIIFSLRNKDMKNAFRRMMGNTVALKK
In short: as §1

O11G2 F3I I99N V116I = tested on: T6, O11G2 F3I I99N V116I
T6 sequence (whole entry): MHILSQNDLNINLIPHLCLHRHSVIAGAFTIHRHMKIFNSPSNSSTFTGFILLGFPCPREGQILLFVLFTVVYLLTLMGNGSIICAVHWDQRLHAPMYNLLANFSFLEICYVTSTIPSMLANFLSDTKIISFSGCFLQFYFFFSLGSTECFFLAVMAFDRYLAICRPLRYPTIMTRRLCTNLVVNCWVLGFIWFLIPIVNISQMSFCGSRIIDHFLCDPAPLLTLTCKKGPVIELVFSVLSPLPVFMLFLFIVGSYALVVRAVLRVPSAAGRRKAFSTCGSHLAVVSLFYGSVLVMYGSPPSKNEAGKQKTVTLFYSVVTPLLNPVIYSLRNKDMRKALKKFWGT
In short: as §1

O11H1 M240V = tested on: T7, O11H1 M240V
T7 sequence (whole entry): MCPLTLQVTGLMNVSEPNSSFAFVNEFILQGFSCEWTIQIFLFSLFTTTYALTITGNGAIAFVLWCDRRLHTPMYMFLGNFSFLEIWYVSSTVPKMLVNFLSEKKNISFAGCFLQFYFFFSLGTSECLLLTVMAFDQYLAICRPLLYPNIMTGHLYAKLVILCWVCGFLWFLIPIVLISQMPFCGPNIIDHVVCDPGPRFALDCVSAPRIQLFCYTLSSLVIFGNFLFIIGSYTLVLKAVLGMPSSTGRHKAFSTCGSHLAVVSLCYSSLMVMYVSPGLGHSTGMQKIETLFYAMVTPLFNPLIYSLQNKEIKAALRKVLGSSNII
In short: as §1

O11H6 I107T = tested on: T8, O11H6 I107T
T8 sequence (whole entry): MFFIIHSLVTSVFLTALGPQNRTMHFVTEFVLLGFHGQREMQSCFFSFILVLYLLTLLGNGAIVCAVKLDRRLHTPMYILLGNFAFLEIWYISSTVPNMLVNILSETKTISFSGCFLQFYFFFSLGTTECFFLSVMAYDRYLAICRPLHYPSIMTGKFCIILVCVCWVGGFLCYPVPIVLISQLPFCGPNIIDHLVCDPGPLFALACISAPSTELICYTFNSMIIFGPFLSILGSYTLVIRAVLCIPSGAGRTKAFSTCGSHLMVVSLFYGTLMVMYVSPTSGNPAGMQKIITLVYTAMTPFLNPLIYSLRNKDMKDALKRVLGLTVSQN
In short: as §1

O11HC C156Y V240M = tested on: T9, O11HC C156Y V240M
T9 sequence (whole entry): T7 sequence (whole entry) with S33T, R68W, V240M
In short: as §1

O12D2 S104F = tested on: T10, O12D2 S104F
T10 sequence (whole entry): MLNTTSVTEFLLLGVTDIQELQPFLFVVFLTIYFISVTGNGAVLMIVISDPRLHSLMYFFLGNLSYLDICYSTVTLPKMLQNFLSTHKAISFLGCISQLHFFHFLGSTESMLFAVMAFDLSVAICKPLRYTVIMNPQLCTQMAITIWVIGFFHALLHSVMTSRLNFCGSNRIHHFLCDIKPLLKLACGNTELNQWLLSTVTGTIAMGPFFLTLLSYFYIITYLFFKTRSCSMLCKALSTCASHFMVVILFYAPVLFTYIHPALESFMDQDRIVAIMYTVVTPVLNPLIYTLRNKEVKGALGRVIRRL
In short: as §1

O13C2 H6Q = tested on: T11, O13C2 H6Q
T11 sequence (whole entry): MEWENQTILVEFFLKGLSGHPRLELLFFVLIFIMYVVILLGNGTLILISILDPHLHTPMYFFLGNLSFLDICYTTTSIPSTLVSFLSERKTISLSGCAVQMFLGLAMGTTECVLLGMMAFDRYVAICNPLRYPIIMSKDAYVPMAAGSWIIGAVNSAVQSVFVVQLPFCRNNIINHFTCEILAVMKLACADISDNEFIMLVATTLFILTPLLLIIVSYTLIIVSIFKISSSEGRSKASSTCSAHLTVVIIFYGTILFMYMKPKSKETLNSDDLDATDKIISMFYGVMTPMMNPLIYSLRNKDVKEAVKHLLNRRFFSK
In short: as §1

O13C8 A19D = tested on: T12, O13C8 A19D
T12 sequence (whole entry): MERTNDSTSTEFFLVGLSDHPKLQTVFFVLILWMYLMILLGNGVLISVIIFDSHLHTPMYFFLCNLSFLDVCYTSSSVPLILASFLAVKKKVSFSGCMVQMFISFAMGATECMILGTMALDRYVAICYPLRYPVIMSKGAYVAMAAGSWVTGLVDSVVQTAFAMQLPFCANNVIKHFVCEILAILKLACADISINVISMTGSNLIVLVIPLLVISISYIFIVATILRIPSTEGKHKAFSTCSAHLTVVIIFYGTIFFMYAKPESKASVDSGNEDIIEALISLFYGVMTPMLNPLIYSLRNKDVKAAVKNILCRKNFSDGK
In short: as §1

O13C9 H17L V19G L23H = tested on: T13, O13C9 H17L V19G L23H
T13 sequence (whole entry): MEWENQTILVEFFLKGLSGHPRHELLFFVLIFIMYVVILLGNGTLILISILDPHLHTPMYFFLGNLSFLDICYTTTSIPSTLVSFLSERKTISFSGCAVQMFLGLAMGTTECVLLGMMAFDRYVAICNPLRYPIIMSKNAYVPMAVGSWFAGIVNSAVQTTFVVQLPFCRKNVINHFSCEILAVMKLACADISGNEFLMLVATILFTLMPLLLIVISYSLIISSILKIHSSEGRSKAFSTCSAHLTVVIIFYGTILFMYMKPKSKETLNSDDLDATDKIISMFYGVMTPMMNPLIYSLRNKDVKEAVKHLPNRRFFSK
In short: as §1

O13C9 Q6H = tested on: T14, O13C9 Q6H
T14 sequence (whole entry): T13 sequence (whole entry) with Q6H, L17H, G19V, H23L
In short: as §1

O13F1 F18S T254M = tested on: T15, O13F1 F18S T254M
T15 sequence (whole entry): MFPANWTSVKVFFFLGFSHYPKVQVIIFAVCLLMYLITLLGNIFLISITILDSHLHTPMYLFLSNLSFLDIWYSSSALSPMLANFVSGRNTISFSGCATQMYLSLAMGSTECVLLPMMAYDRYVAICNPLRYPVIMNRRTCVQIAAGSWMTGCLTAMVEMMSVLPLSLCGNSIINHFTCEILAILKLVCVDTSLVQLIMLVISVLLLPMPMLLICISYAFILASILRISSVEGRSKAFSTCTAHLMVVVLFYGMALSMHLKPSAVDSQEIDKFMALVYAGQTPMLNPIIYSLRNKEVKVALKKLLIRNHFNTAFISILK
In short: as §1

O13F1 F18S = tested on: T16, O13F1 F18S
T16 sequence (whole entry): T15 sequence (whole entry) with M254T
In short: as §1

O13G1 K46I M146L = tested on: T17, O13G1 K46I M146L
T17 sequence (whole entry): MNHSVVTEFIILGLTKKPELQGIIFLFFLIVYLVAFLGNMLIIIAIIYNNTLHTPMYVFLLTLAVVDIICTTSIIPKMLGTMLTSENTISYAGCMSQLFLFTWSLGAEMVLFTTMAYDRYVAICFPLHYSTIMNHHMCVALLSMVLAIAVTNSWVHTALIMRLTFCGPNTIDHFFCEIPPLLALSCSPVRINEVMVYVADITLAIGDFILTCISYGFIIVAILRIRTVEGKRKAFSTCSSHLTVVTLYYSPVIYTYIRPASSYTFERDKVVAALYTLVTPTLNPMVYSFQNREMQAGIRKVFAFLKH
In short: as §1

O13G1 = tested on: T18, O13G1
T18 sequence (whole entry): T17 sequence (whole entry) with I46K, I132V, L146M
In short: as §1

O13H1 Y266S = tested on: T19, O13H1 Y266S
T19 sequence (whole entry): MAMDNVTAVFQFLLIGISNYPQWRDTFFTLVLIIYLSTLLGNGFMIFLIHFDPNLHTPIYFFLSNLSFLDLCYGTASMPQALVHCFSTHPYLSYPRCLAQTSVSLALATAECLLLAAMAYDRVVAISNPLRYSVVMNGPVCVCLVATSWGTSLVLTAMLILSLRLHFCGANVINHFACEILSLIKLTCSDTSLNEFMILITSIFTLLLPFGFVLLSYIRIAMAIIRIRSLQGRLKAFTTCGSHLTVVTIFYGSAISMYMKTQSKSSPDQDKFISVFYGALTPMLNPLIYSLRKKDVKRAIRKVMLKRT
In short: as §1

O13J1 = tested on: T20, O13J1
T20 sequence (whole entry): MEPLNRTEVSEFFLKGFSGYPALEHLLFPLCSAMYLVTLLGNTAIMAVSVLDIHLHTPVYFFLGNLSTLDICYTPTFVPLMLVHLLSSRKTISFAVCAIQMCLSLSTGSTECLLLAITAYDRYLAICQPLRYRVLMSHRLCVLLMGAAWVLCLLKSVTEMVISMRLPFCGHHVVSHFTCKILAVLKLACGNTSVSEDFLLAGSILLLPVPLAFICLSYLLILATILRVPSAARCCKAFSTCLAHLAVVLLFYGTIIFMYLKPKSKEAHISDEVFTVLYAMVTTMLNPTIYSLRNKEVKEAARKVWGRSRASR
In short: as §1

Measured: odorant receptor agonist call;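 also: active if original authors judged signal statistically different from baseline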

O=C1CCCCCCCCC1
inactive: O1440

CC1C(C)(C)C2=C(C(=O)CCC2)C1(C)C (stereo not given)
inactive: O1440

CCCC(S)CCOC(C)=O (stereo not given)
not listed: O1440
inactive: all other assays above

Cc1cnc(C)c(C)n1
not listed: O1440
inactive: all other assays above
